# KCNK3 inh – human KCNK3 channel inhibitors, primary screen, CHO cells, FluxOR thallium flux, B-score | Potassium channel subfamily K member 3 (Homo sapiens), O14649 | FluxOR fluorescence; active compounds read low | B-score at 10 µM | 340,000 tested, 0.84% active | AID 602410, 2012;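 active = B-score under library mean minus 4 SD, starting fluorescence ratio at most library mean plus 5 SD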;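 note: more negative B-score means stronger inhibition of thallium flux through KCNK3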
# KCNQ1 act – potentiators or activators of KCNQ1 channel, primary screen, cell-based, thallium flux, high-throughput; 310,000 tested, 0.35% active; CHO-K1 KCNQ1, thallium flux FluxOR fluorescence; active compounds read high; AID 2648, 2010; B-score at 10 µM;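 active = fluorescence ratio B-score, a plate-corrected score, at least three library SD, with initial intensity B-score within 5 SD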
#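 Schedule – 37 °C overnight plating, 90-min dark dye load, 20-min compound pretreatment · System – stable KCNQ1 CHO-K1 line · Probe or stimulus – thallium- and potassium-containing depolarizing buffer · Measured by – kinetic FluxOR fluorescence, 10 s baseline plus 110 s post-stimulus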
# Kir21 block – inhibitors of mouse Kir2.1 inward-rectifier potassium channel; HEK293-Kir2.1, FluxOR thallium flux fluorescence; active compounds read low; B-score at 10 µM; 310,000 tested, 0.85% active;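 active = fluorescence ratio B-score at or below minus 3 SD of library scores, with starting-brightness B-score within 2 SD, cut at about -4.2 in these data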;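 note: channel flux triggered by added potassium and thallium sulfate stimulus; B-score of peak minus minimum fluorescence over baseline after thallium stimulus; more negative B-score means stronger Kir2.1 block with less thallium influx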
# hERG protect – hERG rescue from dofetilide block, primary screen, cell-based, CHO-hERG, FluxOR thallium flux, dofetilide IC70. Voltage-gated inwardly rectifying potassium channel KCNH2 (Homo sapiens), Q12809. dofetilide IC70 present. activation (rescue from dofetilide block), less the hit threshold, % at 10 µM. 310,000 tested, 0.51% active. AID 1511, 2009;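 active = activation above the mean of controls blocked by dofetilide plus 5 SD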;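 note: thallium influx through hERG after potassium depolarization seen as dye fluorescence rise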
# KCNK9 inh-1 – KCNK9 potassium channel inhibitors, primary screen, HEK293 cells, thallium flux | Potassium channel subfamily K member 9 (Homo sapiens), Q9NPC2 | FluxOR thallium flux fluorescence; active compounds read low | B-score at 10 µM | 310,000 tested, 1.2% active | AID 488922, 2010;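 active = ratio B-score over 3 SD below the library mean, with starting fluorescence within 5 SD of its mean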;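 note: negative B-score means less thallium flux so channel inhibition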
# KCNQ1 block – inhibitors of human KCNQ1 channel, primary screen, cell-based, thallium flux, high-throughput; Potassium voltage-gated channel subfamily KQT member 1 (Homo sapiens), P51787; CHO-K1 KCNQ1, FluxOR thallium flux fluorescence; active compounds read high; B-score at 10 µM; 310,000 tested, 1.3% active;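 active = compounds whose thallium flux B-score, printed positive for inhibition, exceeds three library SD while starting fluorescence stays within three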;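 note: channel opened by potassium depolarization with thallium stimulus after 20 min compound exposure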
# hERG ctr – hERG channel inhibition, counter-screen for Kir2.1 inhibitor project, cell-based, thallium flux. shares compounds with Kir21 block. hERG-expressing cells. inhibition, % at 10 µM. 320 tested, 20% active. AID 2236, 2010;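 note: host cells are CHO cells stably expressing hERG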
# KCNK9 inh-2 – KCNK9 channel inhibition, selectivity assay for Kir2.1 inhibitor project, cell-based; shares compounds with Kir21 block; KCNK9-expressing cells, ion flux inhibition; inhibition, % at 10 µM; 320 tested, 5% active; AID 2329, 2010
# Kir2-1 patch inh – mouse Kir2.1 channel blockers, Kir2.1 inhibitor project, cell-based, secondary, automated electrophysiology. 320 tested, 71% active. Kir2.1 cells, automated patch-clamp current inhibition. inhibition, % at 25 µM. AID 463252, 2010. shares compounds with Kir21 block
# KCNQ1 block val – KCNQ1 potassium channel inhibitors, confirmation, cell-based, Tl flux, duplicate; AID 588353, 2011; shares compounds with KCNQ1 block; KCNQ1 cell line, FluxOR thallium flux fluorescence; inhibition, % at 10 µM; 1,600 tested, 93% active;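 active = primary screen active, with duplicate mean exceeding buffer control mean plus 3 SD of buffer wells, cut at about 28% in these data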;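 note: 0% = buffer control ratio and 100% = XE991 inhibitor control ratio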
# CHO Tl flux – thallium flux effects in parental CHO cells, counter-screen for KCNQ1 inhibitor project, cell-based, Tl flux | shares compounds with KCNQ1 block | parental CHO-K1, FluxOR thallium flux fluorescence ratio; active compounds read low; zero means no signal rise above baseline | fluorescence ratio (Tl flux) at 10 µM | 1,600 tested, 21% active | AID 588366, 2011;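 active = mean of duplicate thallium-flux fluorescence ratios in parental host cells more than 5 SD below the buffer control mean, cut at about 0.38 in these data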;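 note: ratio is peak minus minimum fluorescence divided by baseline fluorescence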
# KCNQ1 ephys val – KCNQ1 channel inhibitors, confirmation, orthogonal assay, cell-based, automated electrophysiology. 490 tested, 20% active. KCNQ1-CHO cells, automated patch clamp current. AID 624120, 2012. calls only at 10 µM. shares compounds with KCNQ1 block;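 active = KCNQ1 current drop exceeding 3 SD of negative control wells, seen in both duplicate runs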;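 note: steady state current during a 2 s step from -80 to +40 mV; negative values mean current inhibition and positive values mean potentiation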
# KCNQ2 inh – KCNQ2 channel inhibition, selectivity assay for KCNQ1 inhibitor project, cell-based. KCNQ2 cells, FluxOR thallium flux fluorescence. inhibition, % at 10 µM. 1,600 tested, 71% active. shares compounds with KCNQ1 block;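 active = mean percent inhibition of the KCNQ2 thallium signal more than 5 SD above the buffer-only control wells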;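 note: KCNQ2 expressed in CHO cells; 0% = buffer control wells and 100% = XE-991 inhibitor control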
# Target sequence (O88943 whole entry, looked up): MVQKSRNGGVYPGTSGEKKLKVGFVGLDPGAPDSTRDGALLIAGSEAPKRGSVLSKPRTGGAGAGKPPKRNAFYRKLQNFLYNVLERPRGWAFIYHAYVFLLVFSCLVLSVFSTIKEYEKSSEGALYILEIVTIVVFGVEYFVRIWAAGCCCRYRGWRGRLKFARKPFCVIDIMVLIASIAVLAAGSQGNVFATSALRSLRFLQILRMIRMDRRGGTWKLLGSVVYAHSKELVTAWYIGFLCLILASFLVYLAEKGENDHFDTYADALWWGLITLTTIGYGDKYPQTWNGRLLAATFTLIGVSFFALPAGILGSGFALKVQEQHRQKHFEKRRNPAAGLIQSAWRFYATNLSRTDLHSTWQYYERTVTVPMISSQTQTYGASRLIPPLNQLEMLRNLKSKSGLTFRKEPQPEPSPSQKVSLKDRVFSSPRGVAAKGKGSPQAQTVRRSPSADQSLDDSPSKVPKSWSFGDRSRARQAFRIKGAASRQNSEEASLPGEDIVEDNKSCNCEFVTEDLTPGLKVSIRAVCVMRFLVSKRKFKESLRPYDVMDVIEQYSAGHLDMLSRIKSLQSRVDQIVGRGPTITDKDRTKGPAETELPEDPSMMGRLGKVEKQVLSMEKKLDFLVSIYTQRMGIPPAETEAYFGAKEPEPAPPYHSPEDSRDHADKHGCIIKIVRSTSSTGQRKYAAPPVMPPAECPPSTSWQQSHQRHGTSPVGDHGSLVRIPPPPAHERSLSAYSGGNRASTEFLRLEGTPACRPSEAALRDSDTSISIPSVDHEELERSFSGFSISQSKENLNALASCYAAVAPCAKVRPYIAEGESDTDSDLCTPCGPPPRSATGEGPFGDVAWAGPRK
# KCNQ1 KCNE1 spec – KCNQ1/KCNE1 channel inhibition, selectivity assay for KCNQ1 inhibitor project, CHO-K1 cells, thallium flux, FluxOR. shares compounds with KCNQ1 block. FluxOR thallium flux fluorescence. inhibition, % at 10 µM. 1,600 tested, 77% active. AID 652147, 2013;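 active = mean percent inhibition of duplicate wells above the buffer-only control mean plus 3 SD of those controls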;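 note: 0% = buffer only wells and 100% = XE-991 inhibitor control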
# KCNK9 block conf – KCNK9 potassium channel inhibitors, confirmation, HEK293 cells, thallium flux, duplicate; shares compounds with KCNK9 inh-1; FluxOR thallium flux fluorescence; inhibition, % at 10 µM; 4,900 tested, 43% active; AID 492992, 2010;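 active = thallium signal inhibited by more than 5 SD of the compound-free buffer control wells, on both duplicate plates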;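 note: 0% = assay buffer control wells without compound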
# Kir2-1 spec – mouse Kir2.1 channel inhibition, confirmation, selectivity assay for KCNK9 modulator project, cell-based, HEK293, thallium flux; shares compounds with KCNK9 inh-1; Kir2.1 cells, FluxOR thallium flux fluorescence; inhibition, % at 10 µM; 4,900 tested, 4% active; AID 492993, 2010;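 active = thallium signal drop more than 5 SD beyond the mean of the no-compound control wells, seen in both duplicate plates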;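 note: signal is fluorescence rise after thallium addition divided by baseline fluorescence; plate controls were assay buffer only for no effect and full block by chlorpromazine control for full effect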
# KCNK9 uninduced – thallium flux in non-induced HEK293 cells, confirmation, counter-screen for KCNK9 inhibitor project, cell-based, second counter screen, non-induced KCNK9-HEK293; shares compounds with KCNK9 inh-1; FluxOR thallium flux; inhibition, % at 10 µM; 4,900 tested, 40% active;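 active = thallium signal drop beyond 5 SD of the untreated control mean, on both duplicate plates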;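 note: plate controls were buffer only IC0 wells for no effect and SID17386958 at its maximal inhibitory level for full effect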
# * = called active by the depositor; i = inactive; · = not tested or not shown; + = active, no number. A selection: hits, their analogues and other compounds. The true share with any hit is near 3.8%. Unless noted, the rule behind the calls is not given here.
SMILES,KCNK3 inh,KCNQ1 act,Kir21 block,hERG protect,KCNK9 inh-1,KCNQ1 block,KCNQ1 block val,CHO Tl flux,KCNQ2 inh,KCNQ1 KCNE1 spec,others
COc1cccc(C(=O)C2CN(C)CC2c2ccc(Cl)cc2)c1 (stereo not given),i,i,-7.11*,-14.7,i,i,·,·,·,·,hERG ctr=46.0%*;KCNK9 inh-2=i;Kir2-1 patch inh=25.2%*
Cc1cc(C)n(CCOC(=O)C2C(C=C(Cl)Cl)C2(C)C)n1 (stereo not given),i,i,-9.84*,-4.4,i,i,·,·,·,·,hERG ctr=i;KCNK9 inh-2=i;Kir2-1 patch inh=40.9%*
CCOc1ccccc1CN1CCCC(C(=O)c2cc(F)ccc2F)C1 (stereo not given),i,i,-0.09,-1.2,i,i,·,·,·,·,KCNK9 block conf=i;Kir2-1 spec=i;KCNK9 uninduced=i
OC(CNC1CCCCC1)C(F)(F)F (stereo not given),i,i,-0.08,-6.1,i,i,·,·,·,·,
CCCCCn1c(=O)c(C(=O)Nc2cnccn2)c(O)c2ccccc21,-10.1*,i,-0.18,-10.0,i,8*,78.5*,0.672,i,68.0%*,
COc1cc(CN2CCN(c3cc(C)ccc3C)CC2)ccc1O,i,i,-1.57,-12.9,i,i,·,·,·,·,KCNK9 block conf=i;Kir2-1 spec=i;KCNK9 uninduced=i
Cc1nn(CCC#N)c2c1P(=S)(N1CCCC1)OC(c1ccc(F)cc1)=N2 (stereo not given),i,i,-3.16,-8.0,i,i,·,·,·,·,KCNK9 block conf=i;Kir2-1 spec=i;KCNK9 uninduced=i
C[C@]1(O)CCC2C3CC[C@H]4C[C@@H](OC(=O)CNC(=O)CN)CC[C@]4(C)C3CC[C@@]21C (stereo not given in full),i,·,·,·,·,·,·,·,·,·,
Cc1ccc(C[n+]2c(-c3ccc(C)cc3)cc(-c3ccc(C)cc3)cc2-c2ccc(C)cc2)cc1,-8.73*,34*,-14.3*,-42.5,-13*,i,·,·,·,·,KCNK9 block conf=61.0%*;Kir2-1 spec=81.0%*;KCNK9 uninduced=38.5%*
COc1cccc(-n2c(-c3ccoc3)nc3ccccc3c2=O)c1,i,i,-0.34,-7.8,-17.9*,i,·,·,·,·,KCNK9 block conf=i;Kir2-1 spec=i;KCNK9 uninduced=i
C/C(=N\N1CCCCCC1)c1c(O)n(-c2ccc(C)cc2)c(=O)[nH]c1=O,i,i,-0.53,-2.5,i,i,·,·,·,·,
CCOc1ccc(Cl)cc1CNCCc1ccc(F)cc1,i,i,-6.41*,-17.4,i,i,·,·,·,·,hERG ctr=i;KCNK9 inh-2=i;Kir2-1 patch inh=57.1%*
COc1ccccc1N1CCN(Cc2cc(C)c(C)cc2O)CC1,i,i,0.25,-3.1,i,i,·,·,·,·,
CCCCN1CCC(O)(c2ccccc2)C(C(=O)c2ccccc2)C1 (stereo not given),i,i,-2.3,-12.2,i,i,·,·,·,·,KCNK9 block conf=i;Kir2-1 spec=i;KCNK9 uninduced=i
C/C(=N\N1CCCCC1c1cccnc1)c1c(O)n(C2CCCCC2)c(=S)[nH]c1=O (stereo not given),i,i,0.67,-9.8,-14*,i,·,·,·,·,KCNK9 block conf=75.0%*;Kir2-1 spec=i;KCNK9 uninduced=55.5%*
CCOC(=O)C1(CCOc2ccccc2)CCN(Cc2ccccc2OC)CC1,i,i,-2.76,-11.1,i,i,·,·,·,·,KCNK9 block conf=i;Kir2-1 spec=i;KCNK9 uninduced=i
C[C@]12N[C@H](Cc3ccccc31)c1ccccc12,i,i,1.04,-5.3,i,i,·,·,·,·,
CC(C)(C)c1cc(OC(=O)Cc2ccccc2)ccc1O,i,i,-0.26,-6.5,-12.4*,i,·,·,·,·,KCNK9 block conf=58.0%*;Kir2-1 spec=i;KCNK9 uninduced=30.0%*
CC(C)=CCc1c(O)cc2c(c1O)C(=O)CC(c1ccc(O)cc1)O2 (stereo not given),i,i,0.33,-19.8,-16.7*,i,·,·,·,·,KCNK9 block conf=i;Kir2-1 spec=i;KCNK9 uninduced=i
O=C(Nc1ccccc1)c1cccn(Cc2ccccc2)c1=O,i,i,0.7,-10.6,i,i,·,·,·,·,
COc1ccc(C(=O)C2CN(C)CC2c2ccc(Cl)cc2)cc1 (stereo not given),i,i,-6.37*,-20.2,i,i,·,·,·,·,hERG ctr=51.0%*;KCNK9 inh-2=i;Kir2-1 patch inh=i
CCCCCSc1cc(OC)c(CCN)cc1OC,i,i,-6.23*,-11.7,i,6*,·,·,·,·,hERG ctr=i;KCNK9 inh-2=i;Kir2-1 patch inh=26.1%*

# Screening data from PubChem BioAssay.
